Tested on: MS2 coat protein
Test: apparent Kd, MS2 coat protein; higher = weaker binding; RNA-MaP array; FMN 200 µM where present
In short: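 In 100 mM Tris-HCl pH 7.5, 80 mM KCl, 4 mM MgCl2, BSA, DTT, yeast tRNA and Tween-20, SNAP-549-labelled MS2 coat protein was titrated from 0.7 or 1.5 nM, doubling to 3 µM, over designs transcribed by stalled E. coli RNA polymerase on Illumina sequencing-chip clusters. This was done first without ligand, then with ligand held constant. After green signal was normalised to red-channel RNA signal and control-cluster median Fmax, the apparent Kd was taken as the median of filtered per-cluster binding-curve fits.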

[1] = designed as: ON switch for flavin mononucleotide, no ligand
[2] = ligand present: flavin mononucleotide, designed as: ON switch for flavin mononucleotide
[3] = designed as: OFF switch for flavin mononucleotide, no ligand
[4] = ligand present: flavin mononucleotide, designed as: OFF switch for flavin mononucleotide

## UAUUGCGCCGUAAAAUAACACAUGAGGAUCACCCAUGUGACACAGGAUAUGACCAGAUCAGAAAGUCAGAAGGGUGAAAACGGC
[1]
  apparent Kd: 99.6 nM
[2]
  apparent Kd: 21.6 nM

## CAGUACUGAGGAUAUACAUGAGGAUCACCCAUGUAUUCCAGCUAGGAAACUAGCACAUGUAGAAGGCAGUACUG
[3]
  apparent Kd: 14.2 nM
[4]
  apparent Kd: 31.1 nM

## ACAUGAUAUGUAGGAUAUCACAUUAAUUGUUUUAUAAUUGUAUUUAGGAUUUGAGAAGGACAUUUACAUGAGGAUCACCCAUGU
[3]
  apparent Kd: 15.8 nM
[4]
  apparent Kd: 11.3 nM

## GCACUUCGGCAGAAGGGACUAAGGGUAUGGUAGUCAGGAUAUGCAGGGUGGGCGUUUCACAUGAGGAUCACCCAUGUAGGACCA
[1]
  apparent Kd: 21.1 nM
[2]
  apparent Kd: 7.78 nM

## CAGCAUCAUGUAGGAUAUGCGUGGCGAAGCUAUGCAGAAGGACAUGAGGAUCACCCAUGUCUUACUGUGCGUACACAGUUGCUG
[3]
  apparent Kd: 6.87 nM
[4]
  apparent Kd: 11.3 nM

## CAAUGUACCUAGGAUAUAACCUACGACAUUGGGUUAGAAGGAGGAACAUGAGGAUCACCCAUGUGACUUCGCAA
[3]
  apparent Kd: 10 nM
[4]
  apparent Kd: 11.9 nM

## UGUUGUAUUACAGGAUAUCUAUUAUUUGUAUUUAGAGAAGGGUAUUCACAUGAGGAUCACCCAUGUAUAUACGAGGAAGUUGUG
[1]
  apparent Kd: 61.3 nM
[2]
  apparent Kd: 58.6 nM

## GGAAAUCAUGUAGGAUAUGCAUGGCGAAGCUACGCAGAAGGACAUGAGGAUCACCCAUGUUAUAGCUACCCAGUUAGGUGGCAA
[3]
  apparent Kd: 122 nM
[4]
  apparent Kd: 172 nM

## ACAUGUUUUGUAGGAUAUCACUAGUUGUGUUAUAUAUUUGUUAUAAUGUAUUGAGAAGGACAUUUACAUGAGGAUCACCCAUGU
[4]
  apparent Kd: 7.44 nM

## GAGCUAUGAGGAUAUGCAUAGAUACGGAUUCGUGUAGUACUACAUGAGGAUCACCCAUGUAGAAGGCGUGGCAG
[3]
  apparent Kd: 14.3 nM
[4]
  apparent Kd: 15.9 nM

## GUAGCAACAUGAGGAUCACCCAUGUAGGAUAUCGCUAUUGUAAUCAUGAAACAUGAUUACAAUAGCGAGAAGGACAUAAGCUAC
[3]
  apparent Kd: 6.67 nM
[4]
  apparent Kd: 8.84 nM

## UGUCGGAGCAGAGGAUAUAACAUGAGGAUCACCCAUGUAAUAAGAUCAAGCUGGAAACAGCAAUGUUAGAAGGCUGCUCCGACA
[3]
  apparent Kd: 219 nM
[4]
  apparent Kd: 1010 nM

## AGCGAGAUAGGCGAGGAUAUGCUUUUUUGCACAUGAGGAUCACCCAUGUCUUUGUUUUUUGUUUUGCAGAAGGCGCAUUCUCUUU
[1]
  apparent Kd: 18.9 nM
[2]
  apparent Kd: 41.2 nM

## UUCGCUAAGGUGUAGCGAGACACGCAAGAAGGGUGAUGCACAUGAGGAUCACCCAUGUAAGCCUUACAGGAUAUUGCUUGCCGA
[1]
  apparent Kd: 899 nM
[2]
  apparent Kd: 211 nM

## AGGACCAAAACAUCUACAUGAGGAUCACCCAUGUAUCGUAUGCAGGAUAUCCAUGGGUGGGCAGAGGAGAAGGGCAUUAAAAGA
[1]
  apparent Kd: 61.6 nM
[2]
  apparent Kd: 124 nM

## AGUUGGCGAGGAUAUACAUGAGGAUCACCCAUGUGAAAUAUAAUAGUGAGGAAGAAAAGUAGAAGGCGCUGACA
[3]
  apparent Kd: 48.3 nM
[4]
  apparent Kd: 281 nM

## GCUUGAGCAGGAUAUACAAGCUUGAGCUGAAAAGUUCGAGUACAUGAGGAUCACCCAUGUAGAAGGGUUCGAGU
[3]
  apparent Kd: 27.5 nM
[4]
  apparent Kd: 32.3 nM

## AUGUACCUAGGAUAUACAUGAGGAUCACCCAUGUAGCUUCACGUGGUAGGAUCCUUUGGUAGAAGGAGGAUCUU
[3]
  apparent Kd: 37.3 nM
[4]
  apparent Kd: 68.2 nM

## UGUCGGAGCAGAGGAUAUUACAUGAGGAUCACCCAUGUAUGAACCAAUAGCUGGAAACAGCAAUGUAAGAAGGCUGCUCCUACA
[3]
  apparent Kd: 12.5 nM
[4]
  apparent Kd: 147 nM

## GUGUAGAUAGGAUAUGCAUAGAGCUUACGAAAGUAGGCUCUACAUGAGGAUCACCCAUGUAGAAGGGUCUACAC
[3]
  apparent Kd: 27.9 nM
[4]
  apparent Kd: 21.2 nM

## UUACCUCAUGAGAAGGCGAUCAUGAAACAUGAUCGAGGAUAUCAUGUAAACAUGAGGAUCACCCAUGUAUGGGUAUUAUGGUAG
[1]
  apparent Kd: 198 nM
[2]
  apparent Kd: 56.8 nM

## GUGGCUUAUGAGAAGGCGAUCAUGAAACAUGAUCGAGGAUAUCAUGUAAACAUGAGGAUCACCCAUGUAUGGGUAUUAUGCUAC
[1]
  apparent Kd: 291 nM
[2]
  apparent Kd: 53.9 nM

## AUCAGCUCGUCAGGAUAUACGUCACUGCGUCAGCAGGGUGGUAAGAUCACAUGAGGAUCACCCAUGUAGAAGGGACGAGCUGAU
[3]
  apparent Kd: 23 nM
[4]
  apparent Kd: 404 nM

## GUCGGAAACGACAAUGAUAGGACUGAGGAUAUACAUAAGUUAGUCCAUACAUGAGGAUCACCCAUGUAGAAGGCAGUCCUAUCU
[3]
  apparent Kd: 7.78 nM
[4]
  apparent Kd: 33.4 nM
